FLuc act counter – affects firefly luciferase, flagging false hits in luciferase stimulation screens. P08659. ATPlite luciferase biochemical, luminescence, 10 min; 0 = ATP-free wells, 1 = DMSO control. activation factor at 10 µM. 200,000 tested, under 10 active. AID 1027;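 active means luciferase activation factor, scaled between plate controls, of at least 2 with compound at 10 µM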
Target sequence (P08659 whole entry, looked up): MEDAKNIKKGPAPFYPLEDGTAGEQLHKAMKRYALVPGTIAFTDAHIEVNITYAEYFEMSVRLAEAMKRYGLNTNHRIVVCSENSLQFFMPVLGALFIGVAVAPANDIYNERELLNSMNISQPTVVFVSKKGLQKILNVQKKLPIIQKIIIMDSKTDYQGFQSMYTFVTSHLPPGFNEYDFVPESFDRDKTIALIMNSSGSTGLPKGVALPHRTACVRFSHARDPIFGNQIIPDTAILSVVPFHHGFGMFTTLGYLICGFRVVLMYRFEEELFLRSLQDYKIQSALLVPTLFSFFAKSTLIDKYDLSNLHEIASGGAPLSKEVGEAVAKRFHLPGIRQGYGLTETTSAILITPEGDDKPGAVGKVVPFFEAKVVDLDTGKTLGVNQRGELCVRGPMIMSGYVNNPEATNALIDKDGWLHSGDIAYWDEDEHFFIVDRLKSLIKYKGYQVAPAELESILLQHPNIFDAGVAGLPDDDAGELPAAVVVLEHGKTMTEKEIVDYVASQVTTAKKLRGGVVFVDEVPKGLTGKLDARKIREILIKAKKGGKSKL
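System: luciferase plus luciferin reagent, cell-free; medium: PBS as buffer for the ATP substrate; dosing: test compounds dosed from 2 mM stocks in 100% DMSO; timing: 10 min post-reagent at room temperature; measured by: luminescence measurement of luciferase light output; evaluation: luciferase activation, seen as luminescence increase over controls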
STAT1 act – increases IFN-gamma driven STAT1 reporter signal. NIH 3T3 STAT1-luciferase reporter, luminescence; 100% = IFN-gamma alone, no compound. actives 2.6% (n = 200,000). activation (% of control), % at 5.5 µM;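 active means activation above the screen-wide mean activation plus 3 SD, cut at about 130% in these data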;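 further: raw ratio to IFN-gamma control signal so 100% means no change and 0% no light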
APP transl inh – APP translation inhibition | AID 1285 | SH-SY5Y APP 5'UTR-luciferase reporter, luminescence | inhibition, % at 2 µM | actives 0.82% (n = 190,000);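 active means inhibition above a set limit, derived from the sample mean plus 3 SD, cut at about 45% in these data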
APP 5'UTR act – APP 5'UTR luciferase reporter activation | SH-SY5Y APP 5'UTR luciferase reporter, luminescence; zero percent = DMSO vehicle wells | activation, % at 2 µM | actives 1% (n = 190,000);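 active means activation above a set limit, based on mean plus 3 SD of controls, cut at about 140% in these data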
FLuc inh counter – Photinus pyralis luciferase inhibition counter-screen; P08659; ATPLite firefly luciferase biochemical luminescence, 10 min; inhibition, % at 10 µM; actives 1.5% (n = 200,000); AID 1006;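 active means inhibition above about 50% when tested at 10 µM, limit read from the data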
NF-kB neuron act – compounds increasing NF-kB expression in human neuronal cells; actives 1.6% (n = 190,000); fold change at 12.5 µM; NF-kB reporter expression; hits give high values; in the data active means fold change above about 3.3
Numbers without * were called inactive; . = no result shown. The list is not random: actives were taken first. Their share in the collection is about 4.8%.

SMILES	FLuc act counter	STAT1 act	APP transl inh	APP 5'UTR act	FLuc inh counter	NF-kB neuron act
Cc1cc2oc3c(c(=O)c2cc1C)C(c1ccc(C(C)C)cc1)N(CCCN1CCOCC1)C3=O (configuration not stated)	1.1	107	0	0	-6	0.94
COC(=O)N/N=C(\C)c1ccc(Br)cc1	0.9	112	16	-16	9	1.5
COc1cccc(-c2nnc(NC(=O)c3cccs3)s2)c1	0.7	138*	-41	41	33	1.8
COc1cc2c(cc1NC(=O)C(C)N1CCN(S(=O)(=O)c3ccccc3[N+](=O)[O-])CC1)oc1ccccc12 (configuration not stated)	1	94	93*	-93	-1	0.79
Cc1c(C(=O)C(=O)NCc2ccco2)c2ccccc2n1C	1	103	-10	10	-2	1.4
C/C(=N\NC(=O)CSCc1ccccc1Cl)c1cc(O)ccc1O	1	83	54*	-54	4	1.6
CCN(CC)CCNc1ccc2nnc(CCNS(=O)(=O)c3ccc(C)cc3)n2n1	1	103	0	0	-3	1
CCCOc1ccc(S(=O)(=O)N2CCOCC2)cc1[N+](=O)[O-]	1.1	103	5	-5	-7	1.4
CCc1ccccc1NC(=O)CC1SCCNC1=O (configuration not stated)	1.1	109	-8	8	-9	1.3
O=C(Nc1cccnc1)c1ccc(F)cc1	1	99	-3	3	-2	1.1
O=C(NN=C1CCCC1)c1n[nH]c2c1CCC2	1	115	94*	-94	1	.
CC(c1cccs1)N(C)Cc1nc(CCc2ccccc2)no1 (configuration not stated)	1.1	103	0	0	-8	1.3
Cc1cccc(C(=O)O/N=C2\CCCc3ccccc32)c1	0.2	101	-4	4	81*	1.8
CC(=O)Nc1ccc(Cl)cc1C1COC(=O)C1=N (configuration not stated)	1	100	-5	5	-4	1.2
Cc1cc(C(=O)COC(=O)c2cccn2C)c(C)n1Cc1ccco1	0.2	65	-166	166*	80*	1
COc1cc(-c2nc(-c3cccc(C)c3)no2)cc(OC)c1OC	1	111	-18	18	-2	1.4
CN(CCC#N)C(=O)COC(=O)c1cc(Cl)cc(Cl)c1N	1.1	100	-32	32	-8	1.3
COC1=C(N)C(=O)c2nc(-c3nc(C(=O)O)c(C)c(-c4ccc(OC)c(OC)c4O)c3N)ccc2C1=O	0.9	74	95*	-95	6	0.3
O=C(CCCOc1ccccc1)N1CCCc2ccccc21	1.1	113	-20	20	-7	1.7
O=C(N/N=C/c1cn(-c2ccccc2)nc1-c1cc2ccccc2o1)c1ccccc1Br	0.9	120	-188	188*	6	1.9
Cc1c(/C=C/C(=O)c2ccc(O)cc2)cnn1C	0.4	108	-79	79	58*	2.5
Cc1cc(C)cc(C(=O)NCC(=O)OCC(=O)c2cc(C)n(CC(F)(F)F)c2C)c1	1	96	4	-4	-4	1.3
c1ccc(-c2nnc3ccc(N4CCC5(CC4)OCCO5)nn23)cc1	1.1	109	-10	10	-6	3.6*
C=CCNC(=O)/C(C#N)=C/c1ccc2c(c1)OCCO2	0.5	98	-18	17	50*	1.3
CC1CCN(C(=O)c2cc(-c3ccccc3O)on2)CC1	0.7	113	-134	134	26	7.3*
SMILES	FLuc act counter	STAT1 act	APP transl inh	APP 5'UTR act	FLuc inh counter	NF-kB neuron act
CCOC(=O)n1ccc(C(=O)Nc2ccccc2F)n1	1	110	6	-6	-2	1.4
S=C(Nc1ccc(Oc2ccc(NC(=S)NC3CCCCC3)cc2)cc1)NC1CCCCC1	1	94	18	-18	2	1.1
CCC(C)N1C(=O)S/C(=C/c2ccc(N3CCOCC3)cc2C)C1=O (configuration not stated)	1	132*	-61	61	1	0.5
O=C(CCCN1CCOCC1)c1ccc2c(c1)OCCO2	0.9	142*	-101	101	5	1.4
Cc1cc(OC(C)C(N)=O)nc(-c2ccccc2)n1 (configuration not stated)	1	92	-16	16	-4	1.2
Nc1nc(-c2ccccc2)c(C(=O)Nc2ccccc2)s1	1.1	94	13	-13	-6	1.1
NC1=NC(=Nc2ccc(Br)cc2)c2ccccc21	0.5	103	7	-7	53*	1.2
O=C(N/N=C/c1cccs1)c1ccccn1	0.5	121	-123	123	51*	2.4
Cc1ccccc1-c1noc(-c2cccs2)n1	0.9	143*	-50	50	14	2.3
CCC(=O)Oc1ccc2ccccc2c1CNC(=O)c1ccccc1	1	84	-10	10	-1	0.77
CSc1ncc2c(n1)-c1cc(C)ccc1SC2	1	94	7	-7	-4	0.75
c1ccc(OCCSc2nnnn2C2CCCCC2)cc1	0.8	133*	-142	142*	18	.
COC(=O)c1ccc(C(=O)OC)c(-n2c(=O)c3ccccc3c3ccccc3c2=O)c1	1	109	11	-11	-1	1.1
O=C(Nc1ccccc1O)c1ccc(Cl)cc1	0.8	92	-43	43	20	5.7*
COc1ccc(NC(=O)Nc2ccc3nccnc3c2)cc1	0.4	130*	-97	97	57*	1.7
Cn1ncc(Br)c1C(=O)Nc1c(F)c(F)cc(F)c1F	1.1	122	3	-3	-5	1.4
CC(C)(C)c1ccc(C(=O)Nc2ccc(CC(=O)O)cc2)o1	0.5	50	.	.	51*	0.38
COC(=O)c1sc(NC(=O)c2ccc(C)o2)nc1C	0.5	121	-70	70	52*	1.3
O=C(Cc1ccc(-n2cccc2)cc1)NCc1cccs1	1.1	105	94*	-94	-7	1.4
O=C(NC(CSCc1ccccc1)C(=O)N/N=C/c1ccc(O)cc1O)c1ccc([N+](=O)[O-])cc1 (configuration not stated)	1	102	50*	-50	-3	1.1
CC(=O)c1ccc(Nc2ccc(-c3ccccc3C)nn2)cc1	0.7	144*	-58	58	28	3
Cc1ccc(/C=C2/Sc3ccccc3N(CC(=O)NCCCOC(C)C)C2=O)cc1	1	100	-2	2	-4	1.3
Cc1ccc(C(=O)Nc2ccc3c(c2)CCC3)cc1	0.1	40	-154	154*	90*	6.4*

High-throughput results deposited in PubChem by several laboratories.
